Only some compounds are listed: those with a hit (about 2.3% of all), similar ones and a draw of the others.
Myeloid diff MLP: myeloid differentiation induction | ER-HoxA9 myeloid progenitors, lysozyme-GFP differentiation, flow cytometry | calls only at 10 µM | actives 1% (n = 360,000) | AID 624256;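 active = normalized GFP-positive differentiation at or above the plate's own cutoff, the solvent-only control mean plus 3 SD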;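 also: cells exposed to compound for four days before flow analysis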
HNF4A DNA FP: change in binding of human HNF4 alpha to DNA; P41235; HNF4a-FITC DNA binding, fluorescence polarization, 1 h; activity change, % at 10 µM; actives 0.3% (n = 360,000); AID 1224865; in the data active = activity change above about 30%, passing the limit was not always enough
Target sequence (P41235 whole entry, looked up): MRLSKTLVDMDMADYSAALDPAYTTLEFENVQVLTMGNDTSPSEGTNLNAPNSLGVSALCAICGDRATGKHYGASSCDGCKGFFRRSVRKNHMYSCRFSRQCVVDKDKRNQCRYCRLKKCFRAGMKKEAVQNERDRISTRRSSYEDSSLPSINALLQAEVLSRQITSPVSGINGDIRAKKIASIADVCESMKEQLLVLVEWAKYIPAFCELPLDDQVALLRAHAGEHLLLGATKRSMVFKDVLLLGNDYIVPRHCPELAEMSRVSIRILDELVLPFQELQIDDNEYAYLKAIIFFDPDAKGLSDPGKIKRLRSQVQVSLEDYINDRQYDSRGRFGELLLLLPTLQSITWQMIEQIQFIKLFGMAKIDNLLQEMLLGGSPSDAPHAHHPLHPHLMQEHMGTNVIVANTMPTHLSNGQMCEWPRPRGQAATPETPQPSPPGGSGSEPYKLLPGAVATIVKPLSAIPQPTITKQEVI
TPT1 inhibitor: C. albicans TPT1 enzyme inhibition; recombinant caTPT1, FP RNA substrate dephosphorylation; inhibition, % at 5 µM; actives 0.81% (n = 300,000);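 active = inhibition above the mean of all tested compounds plus 3 SD, set per screening campaign, cut at about 24% in these data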;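 also: plate controls were DMSO alone for no effect and ferristatin control at 100 nM for full effect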
Rpn11 inh: blocks the human proteasome subunit Rpn11; O00487; human 26S proteasome, Ub4-pepOG fluorescence polarization; 20S core pre-blocked with epoxomicin; inhibition, % at 20 µM; actives 0.59% (n = 360,000);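 active = inhibition at 20 µM, scaled to each plate's controls, above about 33%, limit read from the data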
CSN inh: inhibitors of human CSN-mediated cullin deneddylation. inhibition, % at 12.5 µM. Purified CSN, SCF-Nedd8-OG deneddylation, fluorescence polarization. actives 0.38% (n = 360,000);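 active = pattern-corrected inhibition above about 35%, with an unprinted fluorescence ratio check between 0.5 and 1.5, limit read from the data, passing the limit was not always enough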;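 also: 0% = enzyme with substrate and 100% = substrate without enzyme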
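Material: human Csn5 produced in HEK293T cells; Input: enzyme 0.24 nM; Reagent: SCFSkp2-Nedd8OG substrate at 10 nM final; Dosing: 12.5 µM compound; Incubation: 90 min reaction at room temperature; Detection: fluorescence polarization of the substrate; Evaluation: % inhibition of substrate cleavage by Csn5; Control set: substrate-only high control, full reaction low control.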
Myeloid diff CP1: myeloid differentiation induction | shares compounds with Myeloid diff MLP | ER-HoxA9 myeloid progenitors, GFP/Mac1 double-positive flow | calls only | actives 2% (n = 2,300);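 active = share of green or green-and-red cells above 9 and 9% in run 1 or 4 and 3% in run 2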
GFP autofluor: compound fluorescence in myeloid differentiation counter-screen; actives 7.4% (n = 2,300); ER-HoxA9 myeloid progenitors, no estrogen, GFP autofluorescence flow cytometry; vehicle wells 0%, positive control 100%; fluorescence response, % (concentration not given with the values); shares compounds with Myeloid diff MLP;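 active = over 5% cells positive for green fluorescent reporter, or over 2% positive for both it and APC stain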;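 also: range taken on the double positive population between DMSO and positive control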
The depositor's hits bear a star; i = inactive; nt = not tested or not shown; + = active, no number.

SMILES	Myeloid diff MLP	HNF4A DNA FP	TPT1 inhibitor	Rpn11 inh	CSN inh	Myeloid diff CP1	GFP autofluor
Cc1[nH]c2ccccc2c1C(=O)/C=C\c1ccccc1Cl	+	-1	0	-2	5	i	1
COc1ccc(NC(=O)c2cccc(-n3c(C)ccc3C)c2)c(OC)c1	i	9	16	15	2	nt	nt
CN1CCN(Cn2cc(/C=C/C(=O)c3ccccc3)c3ccccc32)CC1	i	1	17	15	1	nt	nt
COc1ccc(/C=N/NC(=O)c2cccc(NC(C)=O)c2)c(C(=O)O)c1OC	i	3	-3	-7	-3	nt	nt
Cc1cc(C)c(C)c(S(=O)(=O)NCc2ccc(C(=O)NCC3CCCO3)cc2)c1C (stereo not drawn)	i	3	-6	-5	-1	nt	nt
COc1ccc(NC(=S)NC(NC(=O)C(C)C)C(Cl)(Cl)Cl)c([N+](=O)[O-])c1 (stereo not drawn)	+	1	-4	-3	-1	i	1
O=[N+]([O-])c1cc([N+](=O)[O-])c2nonc2c1Nc1ccccc1O	+	9	nt	0	1	i	4
O=C(Nc1cnc2ccccc2c1)N1CCOCC1	i	-4	-1	1	-2	i	0
Cc1ccc2nc3c(cc2c1)CN(Cc1ccco1)C(=NCC1CCCO1)S3 (stereo not drawn)	i	-3	0	12	13	i	0
OCc1cccc(Nc2ncnc3sc4c(c23)CCCCC4)c1	i	1	2	2	2	nt	nt
COc1ccc(-n2nc3ccc(N)cc3n2)cc1Cl	i	-2	3	12	3	i	0
C/C(N)=C(/C#N)C(=O)COC(=O)c1cc(C)n(-c2ccc(F)cc2)c1C	+	1	3	-3	0	+	0
CCc1c(-c2ccccc2F)ncn1Cc1cccc(-c2ccccc2)c1	i	5	nt	nt	2	i	2
O=C1c2cccc3cccc(c23)C(=O)N1CCO	i	1	nt	-2	-5	nt	nt
CCCCCCC[C@@H](C/C=C/CCC(=O)N(C)C/C(=C/Cl)C/C(=C\C(=O)N1C[C@H](O)CC1=O)OC)OC	i	-2	nt	3	2	i	5
COc1ccc(Cl)cc1NC(=S)N(Cc1ccccc1C)CC1CCC(C(=O)O)CC1 (stereo not drawn)	i	-3	3	6	2	i	1
Cn1cc(Br)cc2nc(C(F)(F)F)nc1-2	+	1	1	0	-3	i	0
CCOCCn1c(CN(Cc2ccccc2)Cc2ccccc2)nc2c1c(=O)[nH]c(=O)n2C	+	-2	-4	-14	-1	i	0
O=C1c2ccccc2[C@@H]2C[C@@H](O)[C@H](Nc3cccc4ccccc34)CCN12	i	9	nt	10	4	nt	nt
CCC(CO)n1c(SCc2cc(=O)oc3cc(C)ccc23)nc2ccccc2c1=O (stereo not drawn)	i	1	-3	10	1	+	1
CS(=O)(=O)Nc1ccc(C2=NN(C(=O)c3ccco3)C(c3ccccc3F)C2)cc1 (stereo not drawn)	i	1	3	17	3	nt	nt
COc1cccc(-c2csc(NC(=O)Oc3ccccc3)n2)c1	i	-3	-4	-5	2	i	0
Cn1cnnc1SCC(=O)NC1CCCC1	i	4	0	-7	1	nt	nt
CCOC(=O)c1c(C)[nH]c(C(=O)OCC(=O)NCCc2ccc(OCC)c(OCC)c2)c1C	+	0	-1	0	-3	i	0
COc1cc(NC(=O)c2cc3nc(C4CC4)cc(C(F)(F)F)n3n2)c(OC)cc1Cl	i	-12	-3	-3	2	i	0
SMILES	Myeloid diff MLP	HNF4A DNA FP	TPT1 inhibitor	Rpn11 inh	CSN inh	Myeloid diff CP1	GFP autofluor
COc1cccc(/C=N/NC(=O)c2cc(-c3cccn3C)n[nH]2)c1O	i	3	-1	-1	-1	i	0
COCCCNCCCCOc1ccccc1-c1ccccc1	i	3	7	-11	-4	i	0
c1cc(SC2CCCCC2)cc(-c2nc3cnccn3c2NC2CCCCC2)c1	i	10	nt	30	5	i	0
O=C(CCSc1nnc2scc(-c3ccccc3)n12)NCc1ccc2c(c1)OCO2	i	1	-3	-5	2	i	0
Cc1nn(-c2ccccc2)c(N2CCCC2)c1/C=N/NC(=S)Nc1ccccc1F	+	-1	-1	-6	2	+	1
CCOC(=O)/C(C#N)=C\c1cc(C)n(-c2ccccc2)c1C	i	4	1	-18	0	nt	nt
COc1cc(S(=O)(=O)n2ccc(C)n2)c(OC)cc1Cl	+	1	-4	1	0	i	0
Cc1cc2nc(-c3ccc(F)cc3)c(Cc3cccc(Cl)c3)n2c(C)c1Br	i	7	nt	nt	3	nt	nt
CN(Cc1ccccc1)C(=O)c1cccc(NC(=O)Cc2cccc(NC(=O)C3CCN(C(=O)C4CCC4)CC3)c2)c1	i	3	nt	6	-1	nt	nt
Cc1ccc2[nH]c(C(=O)O)c(-c3ccccc3)c2c1	i	0	-3	-6	-1	nt	nt
Nc1c(/C=C2/C=CC(=O)C(O)=C2)c(=O)nc2sc(CC(=O)N3CCOCC3)nn12	i	-1	nt	27	53	nt	nt
CCOC(=O)Cn1nc(-c2ccccc2)nc1-c1ccccc1	i	2	-3	2	2	nt	nt
O=C(CCNC(=O)c1ccccc1)Nc1ccc(Cl)c(S(=O)(=O)N2CCCCC2)c1	i	-2	nt	-1	0	nt	nt
COc1cc(/C=C2\SC(=S)N(N3CCOCC3)C2=O)ccc1O	i	-10	15	0	8	nt	nt
CCOc1ccc(C(=O)C2CCN(C(=O)c3ccccc3C(=O)O)CC2)cc1	i	-1	-1	0	-1	nt	nt
COc1ccc(NC(=O)C2CC2(Cl)Cl)cc1S(=O)(=O)N1CCCCC1 (stereo not drawn)	i	1	nt	-1	-3	nt	nt
CCN(CC)C(=O)[C@H]1CC(CC(=O)NCC23CC4CC(CC(C4)C2)C3)C(=O)N2CCc3c([nH]c4ccc(OC)cc34)[C@]12C (stereo partly drawn)	i	-2	nt	15	1	nt	nt
O=C(c1ccc(Cl)c(S(=O)(=O)NCc2ccco2)c1)N1CCN(c2ccccc2F)CC1	i	0	-3	-2	2	nt	nt

Compound activity from PubChem.
